Screens from PubChem BioAssay.
Shown are actives, neighbours in structure and some others; about 1.5% of the full set was active somewhere.
Rin1-Abl PPI inh – inhibitors of Rin1-Abl protein binding, primary screen, biochemical, TR-FRET; Tyrosine-protein kinase ABL1 (Homo sapiens) + Ras and Rab interactor 1 (Homo sapiens), …; inhibition, % at 7.35 µM; actives 0.4% (n = 360,000); AID 588664, 2011; in the data active means inhibition above about 5%, passing the limit was not always enough
Target sequence (P00519 whole entry, looked up): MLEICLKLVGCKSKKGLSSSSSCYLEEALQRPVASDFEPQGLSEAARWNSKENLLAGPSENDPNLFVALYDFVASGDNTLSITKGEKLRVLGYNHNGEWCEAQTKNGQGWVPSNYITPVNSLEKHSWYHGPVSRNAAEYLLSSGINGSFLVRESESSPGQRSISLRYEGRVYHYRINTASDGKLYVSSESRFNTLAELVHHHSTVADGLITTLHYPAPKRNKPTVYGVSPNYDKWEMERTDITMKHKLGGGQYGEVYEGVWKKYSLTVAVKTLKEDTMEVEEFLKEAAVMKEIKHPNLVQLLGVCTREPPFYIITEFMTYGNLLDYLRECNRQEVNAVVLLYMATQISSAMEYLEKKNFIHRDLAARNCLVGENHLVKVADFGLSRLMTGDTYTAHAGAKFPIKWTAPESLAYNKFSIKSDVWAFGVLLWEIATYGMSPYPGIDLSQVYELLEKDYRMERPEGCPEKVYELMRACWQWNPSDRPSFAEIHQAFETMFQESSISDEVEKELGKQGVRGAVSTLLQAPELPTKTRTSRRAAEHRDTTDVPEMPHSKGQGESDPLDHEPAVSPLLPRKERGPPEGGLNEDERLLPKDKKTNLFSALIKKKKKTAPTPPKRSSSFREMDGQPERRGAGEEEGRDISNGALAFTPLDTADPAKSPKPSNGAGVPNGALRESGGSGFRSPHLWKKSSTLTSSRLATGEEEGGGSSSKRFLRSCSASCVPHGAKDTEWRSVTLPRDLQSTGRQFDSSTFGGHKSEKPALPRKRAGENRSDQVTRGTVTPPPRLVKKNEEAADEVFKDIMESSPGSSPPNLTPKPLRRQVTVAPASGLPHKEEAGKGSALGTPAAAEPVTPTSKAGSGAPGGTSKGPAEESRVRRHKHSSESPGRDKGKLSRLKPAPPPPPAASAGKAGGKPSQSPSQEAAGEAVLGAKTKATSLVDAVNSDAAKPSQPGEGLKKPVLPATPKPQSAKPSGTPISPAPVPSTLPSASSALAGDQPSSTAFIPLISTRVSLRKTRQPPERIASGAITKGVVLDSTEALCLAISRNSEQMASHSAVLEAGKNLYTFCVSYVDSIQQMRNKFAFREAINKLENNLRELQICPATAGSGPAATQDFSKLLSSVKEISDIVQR
Target sequence (Q13671 whole entry, looked up): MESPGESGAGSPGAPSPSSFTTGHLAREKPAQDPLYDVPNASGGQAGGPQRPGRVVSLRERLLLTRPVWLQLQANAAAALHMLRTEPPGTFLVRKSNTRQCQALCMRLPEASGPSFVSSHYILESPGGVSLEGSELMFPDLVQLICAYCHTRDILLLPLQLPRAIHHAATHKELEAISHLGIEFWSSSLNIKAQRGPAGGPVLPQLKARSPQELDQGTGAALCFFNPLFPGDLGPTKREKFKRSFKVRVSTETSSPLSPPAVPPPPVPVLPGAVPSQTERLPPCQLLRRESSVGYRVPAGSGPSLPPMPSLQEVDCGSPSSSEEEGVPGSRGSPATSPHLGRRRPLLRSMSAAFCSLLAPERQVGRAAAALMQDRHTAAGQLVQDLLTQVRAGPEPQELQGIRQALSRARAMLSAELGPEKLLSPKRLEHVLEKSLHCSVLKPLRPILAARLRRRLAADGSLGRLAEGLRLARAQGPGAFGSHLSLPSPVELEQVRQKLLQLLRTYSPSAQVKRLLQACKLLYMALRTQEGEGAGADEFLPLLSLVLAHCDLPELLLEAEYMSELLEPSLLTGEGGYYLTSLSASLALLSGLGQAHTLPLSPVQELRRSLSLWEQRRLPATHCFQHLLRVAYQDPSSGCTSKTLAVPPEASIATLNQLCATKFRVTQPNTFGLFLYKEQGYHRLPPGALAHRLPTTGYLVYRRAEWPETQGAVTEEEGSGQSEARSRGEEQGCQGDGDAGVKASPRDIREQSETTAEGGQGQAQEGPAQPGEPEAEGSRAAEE
Tb MetRS inh – T. brucei MetRS inhibitors, primary screen, biochemical, luminescence | methionyl-tRNA synthetase (Trypanosoma brucei brucei) | purified T. brucei MetRS, ATP depletion, Kinase-Glo luminescence | inhibition, % at 11.9 µM | actives 0.4% (n = 360,000);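 active means inhibition above a per-plate cutoff of the control wells' mean inhibition plus 3 SD, cut at about 5.5% in these data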;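 further: 0% = DMSO wells median and 100% = median of wells with control inhibitor compound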
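Dosing: 11.9 µM single point; system: parasite MetRS enzyme; technique: luminescence of leftover ATP; times: 15 min enzyme-compound preincubation, 2 h reaction, 10 min detection, 25 °C; replicates: each compound tested once; read-out basis: percent inhibition relative to median high and low control wells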
H9c2 protect – cardioprotection against H2O2-induced cell death, primary screen, uHTS, H9c2 cells, ATPLite luminescence | H9c2 cardiomyocytes, H2O2 injury protection, 2 h | protection from H2O2 cell death, % at 20 µM | actives 0.63% (n = 360,000) | AID 588492, 2011;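 active means compounds giving at least 50% protection of heart cells from peroxide-induced death in the single-dose screen, raw or plate-pattern-corrected value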;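 further: 0% = DMSO wells with peroxide and 100% = DMSO wells without peroxide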
PKA-R2B act – activators of PKA-R2B holoenzyme, primary screen, biochemical, fluorescence polarization, Cy5-IP20, human; cAMP-dependent protein kinase catalytic subunit beta (Homo sapiens) + cAMP-dependent …; PKA-R2B holoenzyme dissociation; R2B truncated from residue 108, S112A mutant; 0% DMSO only, 100% 113 µM cGMP; activation, % at 11.4 µM; actives 0.079% (n = 340,000); AID 504700, 2011;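 active means activation above a cutoff set at the mean over all compounds plus 3 SD, cut at about 18% in these data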;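 further: higher means more holoenzyme dissociation and a rise in polarization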
PKA-R1A activ – activators of PKA-R1A holoenzyme, primary screen, biochemical, fluorescence polarization, Cy5-IP20, bovine R1A, mouse PKAc | PKA-R1A dissociation; scaled: DMSO 0%, 113 µM cGMP 100% | actives 0.083% (n = 340,000) | cAMP-dependent protein kinase type I-alpha regulatory subunit (Bos taurus) + … | activation, % at 11.4 µM;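 active means percent activation above the mean of all tested compounds plus 3 SD, cut at about 19% in these data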;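 further: higher means more PKAc released from R1A so a rise in polarization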
Tb MetRS conf – T. brucei MetRS inhibitors, confirmation, biochemical, luminescence; shares compounds with Tb MetRS inh; T. brucei MetRS enzyme, luminescence (ATP depletion); inhibition, % at 11.9 µM; actives 93% (n = 1,400); AID 624412, 2012; in the data active means inhibition above about 7%
Jurkat cytotox – Jurkat T cell cytotoxicity, cytotoxicity control for T. brucei MetRS inhibitor project, luminescence, high throughput; Jurkat cells viability, ATP luminescence; actives 12% (n = 1,400); shares compounds with Tb MetRS inh; inhibition, % at 8.3 µM; in the data active means inhibition above about 15%;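 further: 0% = vehicle and 100% = reference inhibitor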
TbMetRS FP orth – T. brucei MetRS inhibitors, orthogonal assay for T. brucei MetRS inhibitor project, biochemical, fluorescence polarization; inhibition, % at 11.9 µM; shares compounds with Tb MetRS inh; AID 651607, 2012; purified T. brucei MetRS; actives 44% (n = 1,400); in the data active means inhibition above about 17%;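 further: 0% = vehicle wells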
The depositor's hits bear a star; . = no result given.

SMILES | Rin1-Abl PPI inh | Tb MetRS inh | H9c2 protect | PKA-R2B act | PKA-R1A activ | Tb MetRS conf | Jurkat cytotox | TbMetRS FP orth
CCNS(=O)(=O)c1cccc(C(=O)c2c(C)cc3ccccn23)c1 | -4 | 1 | -12 | -12 | -1 | . | . | .
Cc1ccccc1NC(=O)N(CCc1nc2ccccc2[nH]1)Cc1ccccc1 | 0 | 7.0* | -5 | -1 | 1 | 14* | 14 | 4
Cc1[nH]c2ccccc2c(=O)c1CN1CCCCC1 | -6 | 0 | -1 | -7 | 0 | . | . | .
O=C(O)CCCCCn1c(O)c(C=C2N=c3ccccc3=N2)sc1=S | 1 | 8.8* | -4 | -3 | 6 | 25* | -4 | 12
O=C(NCCc1ccc(Cl)cc1)Nc1ccc(Cl)cc1 | -4 | 71* | -5 | -9 | -5 | 69* | 4 | 55*
NS(=O)(=O)c1cccc(NC(=O)CSc2nc3ccccc3[nH]2)c1 | 3 | 7.8* | 0 | -12 | 4 | 16* | 2 | 10
O=S(=O)(c1ccc(Br)cc1Cl)N1CCN(CCO)CC1 | -3 | 0 | -2 | -1 | 4 | . | . | .
COc1ccc(OC)c(/C=N/Nc2nc(C)cc(=O)[nH]2)c1 | 2 | -1 | 1 | 4 | -6 | . | . | .
COc1cc(/C=C/C(=O)OC[C@H]2O[C@H](OC3(CO)OC(CO)C(O)C3O)[C@H](O)[C@@H](O)[C@@H]2O)ccc1O (stereo partly specified) | 3 | 0 | 10 | -2 | -4 | . | . | .
COc1cccc(CNc2nc3nc(C)cc(=O)n3[nH]2)c1 | 3 | -1 | -4 | 13 | 5 | . | . | .
CCCCN1C[C@H](c2ccc(OC)cc2)[C@@H](CC(=O)Nc2ccc(Br)cc2)C1=O | -2 | 45* | -13 | -6 | -3 | 68* | 9 | 34*
COc1ccc2[nH]c3c(NCCCOC(C)C)ncnc3c2c1 | 2 | 6.2* | -11 | 2 | 2 | 17* | 9 | 10
COc1cc(C)nc(-c2csc(C)n2)n1 | -3 | -1 | 3 | 3 | -11 | . | . | .
COc1cc(/C=N/Nc2nc3ccccc3[nH]2)cc(OC)c1O | -1 | 8.5* | -6 | -13 | -1 | 14* | 30* | 33*
O=C(Cc1ccc(NC(=O)C2CCCN(C(=O)C3CC3)C2)cc1)Nc1ccc(C(=O)N2CCOCC2)cc1 (stereo unspecified) | -2 | 0 | -3 | 3 | 0 | . | . | .
O=C(Cc1ccc(Br)cc1)Nc1cccc(S(=O)(=O)N2CCOCC2)c1 | 0 | 55* | 1 | 3 | -13 | 76* | 8 | 57*
CC(C)NC(=O)Nc1ccc2c(c1)C(=O)N([C@H](C)CO)C[C@H](C)[C@@H](CN(C)S(C)(=O)=O)O2 | 3 | 0 | 0 | -4 | 1 | . | . | .
COc1ccc(-c2cn(Cc3ccc(C(=O)NCc4ccc(C)cc4)cc3)c(C(C)N)n2)cc1 (stereo unspecified) | 2 | 0 | 4 | 3 | -7 | . | . | .
COc1cc2c(cc1OC)CN(C(=O)c1ccc(Br)o1)CC2 | 4 | 0 | -3 | -7 | -5 | . | . | .
O=C1CC(N(O)c2ccccc2)C(=O)N1c1cc(Cl)cc(Cl)c1 (stereo unspecified) | 3 | 13* | 6 | -2 | -9 | 65* | -9 | 28*
CCOC(=O)N1CCN(C(=O)/C=C/c2ccc(OC)c(OC)c2)CC1 | -2 | -1 | 5 | -9 | 1 | . | . | .
OC1CCCN(c2c3c(nc4cc(-c5cccc(F)c5)nn24)CCCC3)C1 (stereo unspecified) | 0 | -1 | -3 | -8 | -5 | . | . | .
Clc1ccc(CCNc2ncnc3nc[nH]c23)cc1 | 0 | 11* | -24 | 5 | -6 | 17* | 27* | 9
CCCOc1cccc(C2C(C(=O)c3cccs3)=C(O)C(=O)N2CCN2CCOCC2)c1 (stereo unspecified) | 2 | 0 | -1 | -7 | -2 | . | . | .
O=C(CSc1nnc2c(n1)[nH]c1ccccc12)Nc1ccc2c(c1)OCO2 | -2 | 76* | -5 | 2 | -1 | 83* | 6 | 71*
SMILES | Rin1-Abl PPI inh | Tb MetRS inh | H9c2 protect | PKA-R2B act | PKA-R1A activ | Tb MetRS conf | Jurkat cytotox | TbMetRS FP orth
O=[N+]([O-])c1cc(-c2nnc(-c3ccccc3)o2)ccc1Oc1ccc(Cl)cc1 | 3 | 0 | -12 | -6 | 13 | . | . | .
N#C/C(=N\Nc1cc(Cl)cc(Cl)c1)c1nnc2n1CCCCC2 | -8 | 24* | -19 | -13 | -5 | 40* | 6 | 26*
Nc1ncccc1OCc1cccc(C(F)(F)F)c1 | 0 | -1 | -21 | -7 | -9 | . | . | .
O=C(CNc1cc(S(=O)(=O)N2CCOCC2)ccc1N1CCCC1)Nc1ccc(Cl)cc1 | -2 | 48* | -1 | -15 | -15 | 65* | 3 | 35*
CN(CC(=O)Nc1cccc(F)c1)C(=O)CCSc1ccc(F)cc1 | 0 | 15* | -9 | -3 | 2 | 42* | 1 | 20*
O=C(O)c1ccc(S(=O)(=O)/N=C2\C=C(Nc3ccccc3F)C(=O)c3ccccc32)cc1 | 3 | 9.2* | -19 | -4 | -9 | 15* | 91* | 6
Nc1ccccc1Nc1cc(-c2ccccc2)[nH]n1 | 2 | 5.8* | -9 | -16 | 0 | 5 | 96* | -4
O=C(COc1cc(O)c2c(=O)c3ccccc3oc2c1)OCc1ccccc1 | -4 | 0 | -7 | 4 | -6 | . | . | .
COC(=O)[C@H](Cc1c[nH]c2ccccc12)NC(=O)NCc1ccc(OC)cc1 | 0 | 6.6* | 7 | 2 | -1 | 15* | -4 | 4
Cc1ccc(NC(=S)NCC23C=CC(O2)C2C(=O)N(c4ccc(C)cc4)C(=O)C23)cc1 (stereo unspecified) | -1 | 0 | -5 | -14 | 3 | . | . | .
CC(=O)c1cccc(NC(=O)c2cc(S(=O)(=O)N3CCCCC3)ccc2N2CCOCC2)c1 | 1 | 0 | -2 | 7 | -1 | . | . | .
CCN(CCn1cccn1)C(=O)c1ccc2nc(Cc3ccc(OC)cc3)oc2c1 | -1 | 0 | -4 | -8 | -12 | . | . | .
Cc1[nH]c2ccccc2c1C(=O)C(=O)NCc1ccncc1 | -2 | 0 | 4 | -8 | -2 | . | . | .
